SMILES strings stand for the structures. The source made the active and inactive calls. The rule behind the calls is not given here. Bounds are passed on as bounds.

Series [1] is described as follows: Cmax in Sprague-Dawley rat at 3 mg/kg, po measured upto 24 hrs by HPLC-MS/MS analysis. The following applies: in vivo. Also on record: dose 3 mg/kg, route oral. Format: ADME, organism-based.
The nature of series [2]: Oral bioavailability in Sprague-Dawley rat at 3 mg/kg measured upto 24 hrs by HPLC-MS/MS analysis. The settings on record: in vivo. Format: ADME, organism-based.
Series [3] is described as follows: Prodrug activation in rat.
Series [4] is described as follows: AUC (0 to 7 hrs) in Sprague-Dawley rat at 3 mg/kg, po measured upto 24 hrs by HPLC-MS/MS analysis. Format: ADME, organism-based. The settings on record: in vivo. On the set-up: time < 7 hr, dose 3 mg/kg, route oral.
The nature of series [5]: Prodrug activation in monkey. Also on record: species or system Macaca mulatta. The settings on record: rhesus monkey.
Series [6] can be described thus: Prodrug activation in dog. Also on record: species or system Canis lupus familiaris.
The subject of series [7] is Rattus norvegicus. The series can be described thus: In vivo inhibition of NEP in po dosed Sprague-Dawley rat assessed as increase in PANP level measured up to 8 hrs. Format: functional, organism-based. The method in brief: (§1)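 ANP potentiation model in conscious, chronically cannulated adult male Sprague–Dawley rats. Rats received an IV infusion of rat ANP to saturate the clearance receptors, so that ANP was removed mainly by NEP. The ethyl ester prodrug was then dosed orally. Blood was sampled at baseline and at intervals up to 8 h. Plasma ANP was read as % baseline, alongside parent plasma levels.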

Series [8] can be described thus: Clearance in monkey plasma. Format: ADME, cell-free, Macaca mulatta. The following applies: rhesus monkey.
The nature of series [9]: Clearance in Sprague-Dawley rat at 1 mg/kg, iv measured upto 24 hrs by HPLC-MS/MS analysis. The settings on record: in vivo. Format: ADME, organism-based.
Series [10] can be described thus: AUC (0 to 7 hrs) in Sprague-Dawley rat at 1 mg/kg, iv measured upto 24 hrs by HPLC-MS/MS analysis. On the set-up: time < 7 hr, dose 1 mg/kg, route intravenous. Format: ADME, organism-based. The settings on record: in vivo.
Series [11] in a line: Apparent half life in monkey. The following applies: rhesus monkey, in vivo; read-out: t1/2(app) (converted). Format: ADME, Macaca mulatta.
A short description of series [12]: Apparent half life in dog. Format: ADME, Canis lupus familiaris. The following applies: in vivo, read-out: t1/2(app) (converted).
The nature of series [13]: Terminal half life in Sprague-Dawley rat at 1 mg/kg, iv measured upto 24 hrs by HPLC-MS/MS analysis. Format: ADME, organism-based. The settings on record: in vivo, read-out: beta t1/2 (converted).
Series [14] can be described thus: Volume of distribution at steady state in Sprague-Dawley rat at 1 mg/kg, iv measured upto 24 hrs by HPLC-MS/MS analysis. Format: ADME, organism-based. The settings on record: in vivo, read-out: Vdss.
Series [15] in a line: Clearance in dog plasma. Format: ADME, cell-free, Canis lupus familiaris.
The nature of series [16]: Intrinsic clearance in rat Hepatocyte assessed per million cells. Format: ADME, cell-based. The settings on record: hepatocytes, read-out: CLH.
A short description of series [17]: Intrinsic clearance in human Hepatocyte assessed per million cells. Format: ADME, cell-based. The following applies: hepatocytes, read-out: CLH.
The nature of series [18]: Plasma concentration in Sprague-Dawley rat at 30 mg/kg, po. Format: ADME, organism-based. The settings on record: in vivo. The method in brief:
as §1

Series [19] can be described thus: Clearance in Sprague-Dawley rat at 1 mg/kg, iv. Format: ADME, organism-based. The following applies: in vivo.
Series [20] deals with Rattus norvegicus. Put plainly: In vivo inhibition of NEP in Sprague-Dawley rat assessed as increase in PANP level at 30 mg/kg, po measured after 15 mins. Format: functional, organism-based. The method in brief:
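Conscious, chronically cannulated adult male Sprague–Dawley rats received an IV infusion of rat ANP to saturate natriuretic peptide clearance receptors, so ANP elimination relied mainly on NEP. The ethyl ester prodrug was then given orally at 30 mg/kg. Blood was drawn at baseline before dosing and at intervals up to 8 h, and plasma ANP was expressed as % baseline, with parallel PK.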

A short description of series [21]: Oral bioavailability in Sprague-Dawley rat at 3 mg/kg. Format: ADME, organism-based. The following applies: in vivo.
The nature of series [22]: Stability in human liver microsomes assessed as intrinsic clearance. Format: ADME, Microsome. The following applies: read-out: CLH.
Series [23] in a line: Stability in rat liver microsomes assessed as intrinsic clearance. Format: ADME, Microsome. The settings on record: read-out: CLH. Background: Microsomes from liver hold many membrane-bound enzymes, among them those of drug oxidation.
A short description of series [24]: Half life in Sprague-Dawley rat at 1 mg/kg, iv. Format: ADME, organism-based. The following applies: in vivo.
Series [25] can be described thus: Volume of distribution in Sprague-Dawley rat at 1 mg/kg, iv. The following applies: in vivo. Format: ADME, organism-based.

Usually Cmax stands for the highest concentration seen after dosing. The term bioavailability denotes the share of a dose that reaches the circulation, judged against a reference dose that is usually intravenous. By AUC(0-t) is commonly meant exposure summed from dosing to a finite time, without extrapolation to infinity. `CCOC(=O)C[C@@H](Cc1ccc(-c2cccc(Cl)c2)cc1)NC(=O)CCC(=O)O` returned a Cmax in series [1] of 12.6 µM. The bioavailability in series [2] turned out to be 42%. For the same compound, the Activity was 99% in series [3], 69% in series [5] and 5% in series [6]. This compound returned an AUC(0-t) at 7 h in series [4] of 10.1 µM·h. The inhibition entry in [7] is “Dose-dependent effect”.
Broadly, the clearance is the rate of elimination divided by the concentration. In the case of `O=C(O)CCC(=O)N[C@@H](CC(=O)O)Cc1ccc(-c2cccc(Cl)c2)cc1`, the clearance came out at 3 mL/min/kg in series [8], 5 mL/min/kg in series [9] and 29 mL/min/kg in series [15]. This compound also yielded an exposure AUC(0-t) at 7 h in [10] of 8.73 µM·h. The results for the half-life in series [11], in [12] and in series [13] were 4 h, 0.8 h and 0.8 h, respectively. In addition, the Vd in series [14] amounted to 0.1 L/kg.
For `O=C(O)CCC(=O)N[C@@H](CC(=O)O)Cc1ccc(-c2ccccc2)cc1`, the hepatocyte CLint in series [16] stood at 2.1 µL/min/1e6 cells; in series [17], 0.68 µL/min/1e6 cells. For the same compound, the concentration in [18] is greater than 2 µM. For the same compound, in series [19], the clearance came to 11 mL/min/kg. In addition, the inhibition entry in [20] was “Active”. This compound gave a bioavailability in series [21] of 66%. Also, the microsomal CLint in [22] and in [23] was less than 3.42 µL/min/mg each time. Besides, in series [24], the half-life was 2.5 h. In series [25], this compound returned a Vd of 0.2 L/kg.
In [9], `COc1ccc(Cl)cc1-c1ccc(C[C@H](CC(=O)O)NC(=O)CCC(=O)O)cc1` came in with a clearance of 5 mL/min/kg. In addition, the AUC(0-t) at 7 h in series [10] was 8.1 µM·h. Further, the half-life in [13] was 1 h. In addition, the Vd in [14] is 0.1 L/kg.
Turning to `CCOC(=O)C[C@@H](Cc1ccc(-c2cc(Cl)ccc2OC)cc1)NC(=O)CCC(=O)O`, the Cmax in series [1] came out at 5.38 µM. The compound also returned a bioavailability in [2] of 25%. Further, in [4], the area under the curve AUC(0-t) at 7 h was determined as 5.63 µM·h.
Take `CCOC(=O)[C@H](C)C[C@@H](Cc1ccc(-c2ccccc2)cc1)NC(=O)CCC(=O)O`: in series [20], the inhibition entry was “Active”.

These data come from ChEMBL document CHEMBL4334554, “Structure-Guided Design of Substituted Biphenyl Butanoic Acid Derivatives as Neprilysin Inhibitors” (ACS Med Chem Lett, 2020).
